Where “and” joins values, the source holds several entries; their conditions need not be identical. Equal entries are not always repeated.
Experiments:
[1] = biological target: T1, Estrogen receptor (Mus musculus) (UniProt O08537+P19785); test: Uterotrophic effect in mice at 24 ug; type: functional, tissue-based; details: Uterus
How it was run: (§1)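 Immature female NMRI mice, 20 days old (14.5 ± 1.2 g), 10 per randomized group. Received test compound subcutaneously in 0.1 mL olive oil daily for 3 days. Uteri removed 24 h after final dose, Bouin-fixed, washed, dried and weighed to measure stimulation of uterine growth.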

[2] = biological target: T1, Estrogen receptor (Mus musculus); test: Uterotrophic effect in mice at 250 ug; type: functional, tissue-based; details: Uterus; how it was run: as §1
[3] = biological target: T1, Estrogen receptor (Mus musculus); test: Uterotrophic effect in mice at 0 ug; type: functional, tissue-based; details: Uterus; how it was run: as §1
[4] = biological target: Estrogen receptor (Bos taurus) (UniProt Q9XSB5+P49884); test: Relative binding affinity for calf uterine estrogen receptor compared to [3H]estradiol; type: protein assay
How it was run: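 Competition binding with calf uterine cytosol and [3H]estradiol, incubated 16 h at 4 °C and stopped with dextran-coated charcoal. Supernatant radioactivity counted after centrifugation. Six competitor concentrations spanned 50% displacement on a semilog plot. RBA = (molar E2 concentration / competitor concentration each giving 50% reduction of bound [3H]E2) × 100.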

[5] = biological target: T1, Estrogen receptor (Mus musculus); test: Uterotrophic effect in mice at 80 ug; type: functional, tissue-based; details: Uterus; how it was run: as §1
[6] = biological target: T1, Estrogen receptor (Mus musculus); test: Uterotrophic effect in mice at 1000 ug; type: functional, tissue-based; details: Uterus; how it was run: as §1
[7] = biological target: T1, Estrogen receptor (Mus musculus); test: Uterotrophic effect in mice at 8 ug; type: functional, tissue-based; details: Uterus; how it was run: as §1
[8] = biological target: T1, Estrogen receptor (Mus musculus); test: Uterotrophic effect in mice at 10 ug; type: functional, tissue-based; details: Uterus; how it was run: as §1
[9] = biological target: T1, Estrogen receptor (Mus musculus); test: Anti-uterotrophic effect in mice at 50 ug; type: functional
How it was run: (§2)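 Immature NMRI mice, 20 days old (14.5 ± 1.2 g), randomly grouped 10 per group. Given daily subcutaneous test compound in 0.1 mL olive oil for 3 days, together with estrone to stimulate uterine growth. Uteri taken 24 h after last injection, fixed in Bouin's solution, washed, dried and weighed. Read-out is inhibition of estrone-stimulated uterine growth.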

[10] = biological target: T1, Estrogen receptor (Mus musculus); test: Anti-uterotrophic effect in mice at 500 ug; type: functional; how it was run: as §2
[11] = biological target: T1, Estrogen receptor (Mus musculus); test: Percent inhibition of estrone stimulated uterine growth in mice at 50 […]; type: functional; how it was run: as §2
[12] = biological target: T1, Estrogen receptor (Mus musculus); test: Percent inhibition of estrone stimulated uterine growth in mice at 500 […]; type: functional; how it was run: as §2
[13] = biological target: T1, Estrogen receptor (Mus musculus); test: Uterotrophic effect in mice at 1 ug; type: functional, tissue-based; details: Uterus; how it was run: as §1
[14] = biological target: T1, Estrogen receptor (Mus musculus); test: Uterotrophic effect in mice at 100 ug; type: functional, tissue-based; details: Uterus; how it was run: as §1
[15] = biological target: T1, Estrogen receptor (Mus musculus); test: Anti-uterotrophic effect in mice at 0 ug; type: functional; how it was run: as §2
[16] = biological target: T1, Estrogen receptor (Mus musculus); test: Percent inhibition of estrone stimulated uterine growth in mice at 5 […]; type: functional; how it was run: as §2
[17] = biological target: T1, Estrogen receptor (Mus musculus); test: Anti-uterotrophic effect in mice at 5 ug; type: functional; how it was run: as §2
[18] = biological target: T1, Estrogen receptor (Mus musculus)
[19] = biological target: T1, Estrogen receptor (Mus musculus); details: Uterus
[20] = biological target: T1, Estrogen receptor (Mus musculus); test: Anti-uterotrophic effect in mice at 10 ug; type: functional; how it was run: as §2
Rattus norvegicus [21] = test: Percent change in body weight in DMBA-induced mammary carcinoma in rats after 7 day therapy at 2 mg/kg/day; type: functional
[22] = biological target: T1, Estrogen receptor (Mus musculus); test: Percent inhibition of estrone stimulated uterine growth in mice at 10 […]; type: functional; how it was run: as §2
[23] = biological target: T1, Estrogen receptor (Mus musculus); test: Anti-uterotrophic effect in mice at 100 ug; type: functional; how it was run: as §2
Rattus norvegicus [24] = test: ercent reduction in tumor size (<50%) in DMBA-induced mammary carcinoma in rats at 5 mg/kg/day; type: functional
[25] = biological target: T1, Estrogen receptor (Mus musculus); test: Percent inhibition of estrone stimulated uterine growth in mice at 1000 […]; type: functional; how it was run: as §2
Rattus norvegicus [26] = test: Percent remission in DMBA-Induced Mammary Carcinoma in rats at 2 mg/kg/day; type: functional
Rattus norvegicus [27] = test: Percent change in tumor area in DMBA-induced carcinoma in rats after 28 day therapy at 5 mg/kg; type: functional
[28] = biological target: T1, Estrogen receptor (Mus musculus); test: Percent inhibition of estrone stimulated uterine growth in mice at 100 […]; type: functional; how it was run: as §2
Rattus norvegicus [29] = test: Percent change in body weight in DMBA-induced mammary carcinoma in rats after 7 day therapy at 5 mg/kg/day; type: functional
[30] = biological target: T1, Estrogen receptor (Mus musculus); test: Anti-uterotrophic effect in mice at 1 ug; type: functional; how it was run: as §2
Rattus norvegicus [31] = test: Percent unchanged tumor size (51-150%) in DMBA-induced mammary carcinoma in rats at 5 mg/kg/day; type: functional
[32] = biological target: T1, Estrogen receptor (Mus musculus); test: Anti-uterotrophic effect in mice at 0.1 ug; type: functional; how it was run: as §2
Rattus norvegicus [33] = test: Percent increase in tumor size (>150%) in DMBA-induced mammary carcinoma in rats at 5 mg/kg/day; type: functional
Rattus norvegicus [34] = test: Percent increase in tumor size (>150%) in DMBA-induced mammary carcinoma in rats at 2 mg/kg/day; type: functional
Rattus norvegicus [35] = test: Percent change in tumor area in DMBA-induced carcinoma in rats after 28 day therapy at 2 mg/kg; type: functional
Rattus norvegicus [36] = test: Percent reduction in tumor size (<50%) in DMBA-induced mammary carcinoma in rats at 2 mg/kg/day; type: functional
Rattus norvegicus [37] = test: Percent remission in DMBA-Induced Mammary Carcinoma in rats at 5 mg/kg/day; type: functional
[38] = biological target: T1, Estrogen receptor (Mus musculus); test: Anti-uterotrophic effect in mice at 1000 ug; type: functional; how it was run: as §2
Rattus norvegicus [39] = test: Percent unchanged tumor size (51-150%) in DMBA-induced mammary carcinoma in rats at 2 mg/kg/day; type: functional
Rattus norvegicus [40] = test: Percent reduction in tumor size (<50%) in DMBA-induced mammary carcinoma in rats at 5 mg/kg/day; type: functional

T1 sequence (O08537 whole entry, looked up): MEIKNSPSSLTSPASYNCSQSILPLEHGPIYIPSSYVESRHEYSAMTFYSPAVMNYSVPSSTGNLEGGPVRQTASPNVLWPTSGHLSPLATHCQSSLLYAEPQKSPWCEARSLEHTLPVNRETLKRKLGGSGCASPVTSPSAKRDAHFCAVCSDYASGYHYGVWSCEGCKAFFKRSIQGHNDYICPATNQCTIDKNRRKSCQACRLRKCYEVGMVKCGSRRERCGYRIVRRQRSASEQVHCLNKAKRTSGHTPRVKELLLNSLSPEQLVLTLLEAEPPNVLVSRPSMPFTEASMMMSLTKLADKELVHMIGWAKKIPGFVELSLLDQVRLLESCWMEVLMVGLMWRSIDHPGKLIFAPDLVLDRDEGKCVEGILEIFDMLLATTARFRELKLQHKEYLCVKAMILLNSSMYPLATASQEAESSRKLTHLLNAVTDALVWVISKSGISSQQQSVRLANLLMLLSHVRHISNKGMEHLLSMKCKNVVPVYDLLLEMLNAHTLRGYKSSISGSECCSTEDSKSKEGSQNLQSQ
T1 sequence (P19785 whole entry, looked up): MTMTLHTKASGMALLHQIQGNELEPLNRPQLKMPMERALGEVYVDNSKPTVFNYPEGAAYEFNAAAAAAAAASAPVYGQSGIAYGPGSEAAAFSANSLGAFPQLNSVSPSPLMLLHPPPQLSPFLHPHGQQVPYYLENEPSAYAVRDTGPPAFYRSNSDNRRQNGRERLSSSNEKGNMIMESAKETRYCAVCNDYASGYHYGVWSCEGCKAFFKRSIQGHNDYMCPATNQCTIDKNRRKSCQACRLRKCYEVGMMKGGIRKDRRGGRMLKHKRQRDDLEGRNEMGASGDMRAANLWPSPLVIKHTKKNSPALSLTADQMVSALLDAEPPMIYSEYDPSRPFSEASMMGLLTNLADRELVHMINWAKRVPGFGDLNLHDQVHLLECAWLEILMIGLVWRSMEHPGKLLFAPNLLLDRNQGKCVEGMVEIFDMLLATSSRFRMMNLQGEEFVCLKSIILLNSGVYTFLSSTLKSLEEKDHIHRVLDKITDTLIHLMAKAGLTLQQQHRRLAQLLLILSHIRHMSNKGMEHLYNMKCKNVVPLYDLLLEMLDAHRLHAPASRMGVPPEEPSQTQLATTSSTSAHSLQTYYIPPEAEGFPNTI

SMILES	Effect [3]	relative binding affinity (RBA) [4]	Effect [6]	Effect [8]	Effect [9]	Effect [10]	Effect [13]	Effect [14]	Effect [15]	also measured
CC(C)(c1ccc(O)cc1)C(C)(C)c1ccc(O)cc1	9.2	3.6	14.3	–	–	–	–	–	–	Effect [1]: 15.7; Effect [2]: 13.3; Effect [5]: 15.8; Effect [7]: 10.6
CC(C)(c1cc(O)ccc1Cl)C(C)(C)c1cc(O)ccc1Cl	11.1	3.5	35.7	22.6	44.2 and 34.9	37.8	14.7	33	13.7	Inhibition (alpha = 0.01) [11]: 36%; Inhibition (alpha = 0.01) [12]: 27%; inhibition [16]: 7%
CC(C)(c1cc(O)cc(Cl)c1)C(C)(C)c1cc(O)cc(Cl)c1	–	0.01	–	–	–	–	–	–	–	–
CC(C)(c1cccc(O)c1)C(C)(C)c1cccc(O)c1	9.2	3	13.4	–	–	–	–	–	–	Effect [1]: 15.7; Effect [2]: 14.6; Effect [5]: 15.4; Effect [7]: 9.8
CC(C)(c1ccc(O)cc1Cl)C(C)(C)c1ccc(O)cc1Cl	13.7	3.4	35.2	51.5	38.9	35.2	35.8	32.7	13.7	inhibition [11]: 17%; inhibition [12]: 29%; Effect [17]: 48.4
COc1ccc(O)cc1C(C)(C)C(C)(C)c1cc(O)ccc1OC	–	< 0.01	–	–	–	–	–	–	–	–
COc1cc(O)ccc1C(C)(C)C(C)(C)c1ccc(O)cc1OC	–	0.45	–	–	–	–	–	–	–	–
Cc1ccc(O)cc1C(C)(C)C(C)(C)c1cc(O)ccc1C	–	0.9	–	–	–	–	–	–	–	–
C[C@]12CC[C@@H]3c4ccc(O)cc4CC[C@H]3[C@@H]1CCC2=O	–	–	–	–	–	–	–	–	–	uterine weight [18]: 47.8 mg/100 g; uterine weight [19]: 45.3 mg/100 g
CC(C)(c1ccc(O)cc1F)C(C)(C)c1ccc(O)cc1F	16.4	6.4	38.5	38.8	–	–	27	42.6	13.8	Effect [20]: 41; Change of weight (Rattus norvegicus [21]): -3.1%; inhibition [22]: 20%; Effect [23]: 35.9; Change of size (Rattus norvegicus [24]): 10%; inhibition [25]: 40%; Remission (Rattus norvegicus [26]): 64%; Change of area (Rattus norvegicus [27]): -47%; inhibition [28]: 35%; Change of weight (Rattus norvegicus [29]): -4%; Effect [30]: 49.9; Change of size (Rattus norvegicus [31]): 3%; Effect [32]: 47.7; Change of size (Rattus norvegicus [33]): 13%; Change of size (Rattus norvegicus [34]): 18%; Change of area (Rattus norvegicus [35]): 22%; Change of size (Rattus norvegicus [36]): 4%; Remission (Rattus norvegicus [37]): 74%; Effect [38]: 34.2; Change of size (Rattus norvegicus [39]): 14%
Cc1cc(O)ccc1C(C)(C)C(C)(C)c1ccc(O)cc1C	11.1	2.6	38	22.2	50	37.3	16.6	28	13.7	inhibition [12]: 22%; Effect [17]: 51.2
CC(C)(c1cc(O)ccc1F)C(C)(C)c1cc(O)ccc1F	9.7	4	35.6	16.6	37.2	32.5	15.4	22.6	13.7	Change of weight (Rattus norvegicus [21]): 3.5%; Remission (Rattus norvegicus [26]): 0%; Change of area (Rattus norvegicus [27]): 396%; Change of weight (Rattus norvegicus [29]): 2.9%; inhibition [11]: 29%; Change of size (Rattus norvegicus [31]): 7%; inhibition [12]: 43%; Change of size (Rattus norvegicus [33]): 89%; Effect [17]: 48.6; Change of size (Rattus norvegicus [34]): 77%; Change of area (Rattus norvegicus [35]): 441%; Remission (Rattus norvegicus [36]): 7%; Remission (Rattus norvegicus [37]): 0%; Change of size (Rattus norvegicus [39]): 16%; Change of size (Rattus norvegicus [40]): 4%
